Reference: ChEMBL document CHEMBL4052614, “Novel 3',5'-diprenylated chalcones inhibited the proliferation of cancer cells in vitro by inducing cell apoptosis and arresting cell cycle phase” (Eur J Med Chem, 2017)
The source made the active and inactive calls. The calls are words filed in the database; no cut-off is given here.

Experiments:
HEL [1] = assay: Growth inhibition of HEL cells at 5 umol/L after 48 hrs by MTT assay relative to control; type: functional; details: Homo sapiens, read-out: GI
Summary of the method: (§1)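 Cells kept in DMEM/10% FBS at 37 °C, 5% CO2, seeded at 4×10^3–8×10^3 cells/well, 24 h attachment, then 48 h with compound at 5 µmol/L. MTT (5 mg/mL solution) added for 4 h at 37 °C, formazan taken up in DMSO, A490 read. Percent inhibition as mean ± SD of three independent experiments. Doxorubicin as positive control.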

K562 [2] = assay: Induction of morphological changes in human K562 cells assessed as increase in intracellular space at 5 umol/L after 48 hrs by inverted microscopic method; type: functional, cell-based
Summary of the method: (§2)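 Cells cultured in DMEM/10% FBS at 37 °C, 5% CO2. Exposed 48 h to 5 µmol/L compound alongside DMSO controls. Morphology (cell number, rounding, spacing, apoptotic bodies, spindle shape) observed under an inverted microscope with CCD camera.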

PC-3 [3] = assay: Induction of apoptosis in human PC3 cells assessed as early apoptotic cells at 5 umol/L after 48 hrs by annexin V-FITC/propidium iodide staining based flow cytometry (reference value: 4%); type: functional
PC-3 [4] = assay: Potency index, ratio of compound effect to (E)-2-Hydroxy-4,4-dimethoxy-3,5-diprenylchalcone effect for growth inhibition of human PC3 cells; type: functional
MDA-MB-231 [5] = assay: Cytotoxicity against human MDA-MB-231 cells after 48 hrs by MTT assay; type: functional, cell-based
Summary of the method: (§3)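 Cells kept in DMEM/10% FBS at 37 °C, 5% CO2, seeded at 4×10^3–8×10^3 cells/well and left 24 h to adhere. Exposed 48 h to a range of concentrations. MTT (5 mg/mL solution) added for 4 h at 37 °C, formazan dissolved in DMSO, absorbance read at 490 nm. IC50 derived from concentration–inhibition relation. Doxorubicin as positive control.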

HEL [6] = assay: Induction of apoptosis in HEL cells assessed as late apoptotic cells at 5 umol/L after 48 hrs by annexin V-FITC/propidium iodide staining based flow cytometry (reference value: 1.6 to 3.3%); type: functional, Homo sapiens
K562 [7] = assay: Induction of apoptosis in human K562 cells assessed as early apoptotic cells at 5 umol/L after 48 hrs by annexin V-FITC/propidium iodide staining based flow cytometry (reference value: 4%); type: functional
HEL [8] = assay: Induction of apoptosis in HEL cells assessed as viable cells at 5 umol/L after 48 hrs by annexin V-FITC/propidium iodide staining based flow cytometry (reference value: 93.1 to 94%); type: functional; details: Homo sapiens, read-out: Activity
MDA-MB-231 [9] = assay: Induction of morphological changes in human MDA-MB-231 cells assessed as increase in intracellular space at 5 umol/L after 48 hrs by inverted microscopic method; type: functional, cell-based; summary of the method: as §2
K562 [10] = assay: Induction of morphological changes in human K562 cells assessed as increase in formation of apoptotic bodies at 5 umol/L after 48 hrs by inverted microscopic method; type: functional, cell-based; summary of the method: as §2
PC-3 [11] = assay: Growth inhibition of human PC3 cells at 5 umol/L after 48 hrs by MTT assay relative to control; type: functional; details: PC-3, 48 h, read-out: GI; summary of the method: as §1
K562 [12] = assay: Induction of apoptosis in human K562 cells assessed as viable cells at 5 umol/L after 48 hrs by annexin V-FITC/propidium iodide staining based flow cytometry (reference value: 92.6%); type: functional; details: K562, 48 h, read-out: Activity
MDA-MB-231 [13] = assay: Induction of apoptosis in human MDA-MB-231 cells assessed as necrotic cells at 5 umol/L after 48 hrs by annexin V-FITC/propidium iodide staining based flow cytometry (reference value: 3.4%); type: functional
K562 [14] = assay: Induction of apoptosis in human K562 cells assessed as necrotic cells at 5 umol/L after 48 hrs by annexin V-FITC/propidium iodide staining based flow cytometry (reference value: 1.2%); type: functional
PC-3 [15] = assay: Induction of apoptosis in human PC3 cells assessed as spindle like formation at 5 umol/L after 48 hrs by inverted microscopic method; type: functional, cell-based; summary of the method: as §2
HEL [16] = assay: Induction of morphological changes in HEL cells assessed as formation of apoptotic bodies at 5 umol/L after 48 hrs by inverted fluorescence microscopic analysis; type: functional, cell-based; details: Homo sapiens; summary of the method: as §2
PC-3 [17] = assay: Induction of morphological changes in human PC3 cells assessed as increase in cell rounding at 5 umol/L after 48 hrs by inverted microscopic method; type: functional, cell-based
Summary of the method: (§4)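 PC3 cells were kept in DMEM with 10% FBS, penicillin and streptomycin at 37 °C under 5% CO2, and were passaged at least 3 times after thawing. Cells were seeded at 4 × 10^3 to 8 × 10^3 cells/well and left to adhere for 24 h. They were then exposed to 5 µmol/L compound for 48 h. Morphology was viewed by inverted microscope against DMSO-treated controls.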

K562 [18] = assay: Growth inhibition of human K562 cells at 5 umol/L after 48 hrs by MTT assay relative to control; type: functional; details: K562, 48 h, read-out: GI; summary of the method: as §1
MDA-MB-231 [19] = assay: Induction of apoptosis in human MDA-MB-231 cells assessed as early apoptotic cells at 5 umol/L after 48 hrs by annexin V-FITC/propidium iodide staining based flow cytometry (reference value: 3%); type: functional
K562 [20] = assay: Cytotoxicity against human K562 cells after 48 hrs by MTT assay; type: functional, cell-based; summary of the method: as §3
MDA-MB-231 [21] = assay: Induction of morphological changes in human MDA-MB-231 cells assessed as reduction in number of apoptotic bodies at 5 umol/L after 48 hrs by inverted microscopic method
MDA-MB-231 [22] = assay: Cell cycle arrest in human MDA-MB-231 cells assessed as decrease in S phase accumulation at 5 umol/L after 48 hrs by propidium iodide staining based flow cytometric method; type: functional
Summary of the method: (§5)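 Cells grown in DMEM with 10% FBS and penicillin/streptomycin at 37 °C, 5% CO2, and passaged at least 3 times after thawing. Treated 48 h at 5 µmol/L, DMSO-treated controls. Harvested by trypsin, PBS-washed, fixed in ice-cold ethanol, blocked 1 h at 4 °C in 5% BSA/PBS, RNase 1 µg/mL 30 min at 37 °C, PI 20 µg/mL final. Phase percentages read from PI histograms. Mean ± SD, three independent experiments.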

K562 [23] = assay: Cell cycle arrest in human K562 cells assessed as decrease in G2 phase accumulation at 5 umol/L after 48 hrs by propidium iodide staining based flow cytometry; type: functional; summary of the method: as §5
PC-3 [24] = assay: Induction of morphological changes in human PC3 cells assessed as increase in formation of apoptotic bodies at 5 umol/L after 48 hrs by inverted microscopic method; type: functional, cell-based; summary of the method: as §4

For COc1c(CC=C(C)C)cc(C(=O)/C=C/c2cccnc2)c(O)c1CC=C(C)C, the inhibition of growth at 5 µM (HEL [1]) was 91.7%, the Activity (K562 [2]) was “Active” and the Activity (PC-3 [3]) was 1.8%. For the same compound, the Ratio (PC-3 [4]) was 3 - 4, the Activity (MDA-MB-231 [5]) was “Dose-dependent effect” and the IC50 (MDA-MB-231 [5]; MDA-MB-231, 48 h) was 3.14 µM. For the same compound, the Activity (HEL [6]) was 7.1%, the Activity (K562 [7]) was 10.1% and the viability at 5 µM (HEL [8]) was 82.4%. For the same compound, the Activity (MDA-MB-231 [9]) was “Active”, the Activity (K562 [10]) was “Active” and the inhibition of growth at 5 µM (PC-3 [11]) was 90.4%. For the same compound, the viability at 5 µM (K562 [12]) was 64%, the Activity (MDA-MB-231 [13]) was 14.1% and the Activity (K562 [14]) was 11.3%. For the same compound, the Activity (PC-3 [15]) was “Active”, the Activity (HEL [16]) was “inactive” and the Activity (PC-3 [17]) was “Active”. For the same compound, the inhibition of growth at 5 µM (K562 [18]) was 86.2%, the Activity (MDA-MB-231 [19]) was 13.8% and the Activity (K562 [20]) was “Dose-dependent effect”. The IC50 (K562 [20]; K562, 48 h) was 2.64 µM, the Activity (MDA-MB-231 [21]) was “Active” and the Activity (MDA-MB-231 [22]) was “Active”. The Activity (K562 [23]) was “Active” and the Activity (PC-3 [24]) was “Active”.
